Test results taken from ChEMBL document CHEMBL1125029, “Chemical and biochemical studies of 2-propynylpyrrolidine derivatives. Restricted-rotation analogues of N-methyl-N-(1-methyl-4-pyrrolidino-2-butynyl)acetamide (BM-5)” (J Med Chem, 1990).

How the values were obtained:
[1] = biological target: T1, Muscarinic acetylcholine receptor M1 (Rattus norvegicus) (UniProt P08482); assay: Muscarinic 1 receptor agonistic activity as the selectivity ratio of Ki against [3H]-QNB to that of [3H]PZ; assay type: functional
T1 sequence (whole entry): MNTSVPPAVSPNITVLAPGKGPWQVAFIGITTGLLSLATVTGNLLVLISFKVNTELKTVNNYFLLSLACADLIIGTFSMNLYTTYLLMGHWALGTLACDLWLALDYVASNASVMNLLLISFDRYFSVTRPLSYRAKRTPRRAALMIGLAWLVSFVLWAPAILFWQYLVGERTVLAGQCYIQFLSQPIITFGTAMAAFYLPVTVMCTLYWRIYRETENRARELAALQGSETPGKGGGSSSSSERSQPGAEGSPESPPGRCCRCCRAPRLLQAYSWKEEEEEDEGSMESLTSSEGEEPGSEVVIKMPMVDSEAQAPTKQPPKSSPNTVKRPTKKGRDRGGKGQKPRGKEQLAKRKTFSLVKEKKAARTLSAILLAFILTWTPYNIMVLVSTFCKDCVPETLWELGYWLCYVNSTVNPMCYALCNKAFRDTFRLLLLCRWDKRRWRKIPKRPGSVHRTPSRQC

[2] = biological target: T1, Muscarinic acetylcholine receptor M1 (Rattus norvegicus); assay: Muscarinic 1 receptor agonistic activity as the selectivity ratio of Ki against [3H]-QNB+ Gpp(NH)p to that of [3H]PZ; assay type: functional
[3] = biological target: T2, Muscarinic acetylcholine receptor M2 (Rattus norvegicus) (UniProt P10980); assay: Muscarinic 2 receptor agonistic activity was determined as the selectivity ratio of Ki against [3H]QNB+ Gpp(NH)p to that of [3H]QNB; assay type: functional
T2 sequence (whole entry): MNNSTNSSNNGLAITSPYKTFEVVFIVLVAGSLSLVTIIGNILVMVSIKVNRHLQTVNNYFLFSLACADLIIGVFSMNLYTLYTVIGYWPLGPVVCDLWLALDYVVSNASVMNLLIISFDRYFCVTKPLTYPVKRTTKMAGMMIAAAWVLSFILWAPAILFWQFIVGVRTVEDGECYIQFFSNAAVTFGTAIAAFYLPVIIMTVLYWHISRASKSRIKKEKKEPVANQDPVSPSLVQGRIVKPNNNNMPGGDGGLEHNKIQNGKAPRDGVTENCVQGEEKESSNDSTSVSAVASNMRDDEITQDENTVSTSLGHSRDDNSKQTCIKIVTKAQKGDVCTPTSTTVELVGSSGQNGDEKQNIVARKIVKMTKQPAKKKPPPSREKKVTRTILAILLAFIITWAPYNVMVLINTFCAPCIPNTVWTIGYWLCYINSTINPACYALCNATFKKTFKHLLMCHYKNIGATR

[4] = biological target: Muscarinic acetylcholine receptor; assay: Binding activity to muscarinic acetylcholine receptor in rat heart, assayed using [3H]-QNB as a radioligand.
In short: (§1)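 Male Wistar rat heart ventricles flushed, minced, Polytron-homogenized in 10 mM Na/K phosphate pH 7.4, spun 48000 g 15 min 4 °C, resuspended, gauze-filtered, diluted 1:750, 0.15-0.2 mg protein/2.0 mL. 10 μM Gpp(NH)p added to homogenate for line 3. Competitor 10^-12 to 10^-3 M. 10 μM atropine nonspecific. Filtration, scintillation counting. Ki from one-site fit.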

[5] = biological target: Muscarinic acetylcholine receptor; assay: Binding activity to muscarinic acetylcholine receptor in rat heart, assayed using [3H]QNB as a radioligand in the presence of Gpp(NH)p.; in short: as §1
[6] = biological target: Muscarinic acetylcholine receptor; assay: Binding activity to the muscarinic acetylcholine receptor in rat cortex, assayed using [3H]CD as a radioligand.; assay type: tissue-based
In short: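 Male Wistar rat cerebral cortex homogenate in 10 mM Na/K phosphate pH 7.4, diluted 1:300 (wet wt/v), ~0.75 mg protein per 2.0 mL. 1 nM radioligand (55.5 Ci/mmol), prepared fresh in buffer. Competitor 10^-12 to 10^-3 M. Nonspecific binding with 10 μM atropine. Rapid filtration on PEI-treated filters, scintillation counting. Apparent Ki by one-site competitive nonlinear regression.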

[7] = biological target: Muscarinic acetylcholine receptor; assay: Binding activity to the muscarinic acetylcholine receptor in rat cortex, assayed using [3H]PZ as a radioligand.; assay type: tissue-based
In short: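 Rat (male Wistar, 200-250 g) cortex homogenized in ice-cold Na/K phosphate buffer pH 7.4, diluted 1:400, ~0.55 mg protein per 2.0 mL. 0.1 nM radioligand (84.1 Ci/mmol), made fresh just before use. Unlabeled competitor at final 10^-12 to 10^-3 M. 10 μM atropine for nonspecific. Filtered, counted by liquid scintillation. One-site competitive fit gives apparent Ki.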

[8] = biological target: Muscarinic acetylcholine receptor; assay: (§2) Binding activity against Muscarinic acetylcholine receptor in rat cortex, using [3H]QNB as a radioligand.; assay type: tissue-based
In short: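 Competitor at final 10^-12 to 10^-3 M. 10 μM atropine defines nonspecific binding. Filtration on PEI-soaked GF/B filters, scintillation counting. Apparent Ki from one-site competitive nonlinear fit.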

[9] = biological target: Muscarinic receptor M1 and M2 (Rattus norvegicus) (UniProt P08482+P10980); assay: The agonist ratio as the ratio of Ki against [3H]QNB to that of [3H]-CD; assay type: functional
[10] = biological target: Muscarinic acetylcholine receptor; assay: as §2; assay type: tissue-based; remark: listed apart in the source
In short: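 Radioligand 250 pM (30.0 Ci/mmol). Competitor at final 10^-12 to 10^-3 M. 10 μM atropine defines nonspecific binding. Filtration on PEI-soaked GF/B filters, scintillation counting. Apparent Ki from one-site competitive nonlinear fit.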

Row | Ratio [1] | Ratio [2] | Ratio [3] | Ki [4] [nM] | Ki [5] [nM] | Ki [6] [nM] | Ki [7] [nM] | Ki [8] [nM] | Ratio [9] | Ki [10] [nM] | Compound
1 | 1.5 | 1.6 | 1.1 | 13400 | 14100 | 3300 | 9040 | 11400 | 3.5 |  | CN(C)CC#C[C@@H]1CCCN1C(=O)OC(C)(C)C
2 | 2.2 | 8.1 | 3.6 | 11800 | 42400 | 1650 | 5250 | 13800 | 8.4 |  | CC(=O)N1CCC[C@@H]1C#CCN(C)C
3 | 1.3 | 3.4 | 2.6 | 2070 | 5470 | 110 | 1630 | 2230 | 20.3 |  | CC(=O)N1CCC[C@@H]1C#CC[N+](C)(C)C
4 | 1.5 | 1.4 | 1 | 20000 | 19100 | 37350 | 13200 |  | 0.2 | 8500 | CN(C)CC#C[C@@H]1CCCN1.Cl.Cl
5 | 3.1 | 4.7 | 1.5 | 1320 | 1960 | 220 | 420 | 660 | 3 |  | CC(C)(C)OC(=O)N1CCC[C@@H]1C#CCN1CCCC1
6 | 1.1 | 1.2 | 1 | 28500 | 29300 | 37080 | 25200 | 18700 | 0.5 |  | CN(C)CC#C[C@H]1CCCN1.Cl.Cl
7 | 1.4 | 3.3 | 2.3 | 5910 | 13400 | 1980 | 4110 | 1920 | 1 |  | CS(=O)(=O)N1CCC[C@@H]1C#CCN1CCCC1.Cl
8 | 2.7 | 2.5 | 1 | 3260 | 3120 | 3350 | 1180 | 2390 | 0.7 |  | O=CN1CCC[C@@H]1C#CCN1CCCC1
9 | 2 | 3 | 1.5 | 12900 | 19600 | 1280 | 6500 | 3220 | 2.5 |  | C(#C[C@H]1CCCN1)CN1CCCC1.Cl.Cl
10 | 0.9 | 3.5 | 3.8 | 5160 | 19600 | 250 | 5600 | 3200 | 12.8 |  | CN(C)CC#C[C@H]1CCCN1C(=O)OC(C)(C)C
11 | 0.7 | 0.9 | 1.3 | 1550 | 2080 | 5670 | 2220 |  | 0.5 | 2800 | C(#C[C@@H]1CCCN1)CN1CCCC1.Cl.Cl
12 | 3 | 3.9 | 1.3 | 4420 | 5750 | 1440 | 1480 | 620 | 0.4 |  | COC(=O)N1CCC[C@H]1C#CCN1CCCC1
13 | 1.8 | 3.2 | 1.7 | 2940 | 5060 | 530 | 1590 | 810 | 1.5 |  | COC(=O)N1CCC[C@@H]1C#CCN1CCCC1
14 | 1.3 | 4.4 | 3.4 | 51700 | 175000 | 15500 | 40000 |  | 3.2 | 48900 | CC(=O)N1CCC[C@H]1C#CCN(C)C
15 | 8.8 | 7.6 | 0.9 | 1230 | 1070 | 440 | 140 | 360 | 0.8 |  | Cl.O=C(N1CCC[C@@H]1C#CCN1CCCC1)C(F)(F)F
16 | 8.5 | 10 | 1.2 | 850 | 1000 | 610 | 100 | 310 | 0.5 |  | CCOC(=O)N1CCC[C@H]1C#CCN1CCCC1
17 | 1.2 | 3.4 | 2.9 | 16400 | 47100 | 4150 | 13900 |  | 5 | 20900 | CC(=O)N1CCC[C@H]1C#CC[N+](C)(C)C
18 | 4.9 | 5.5 | 1.1 | 940 | 1040 | 510 | 190 | 1160 | 2.3 |  | CCOC(=O)N1CCC[C@@H]1C#CCN1CCCC1
19 | 3.6 | 9.6 | 2.7 | 610 | 1630 | 450 | 170 | 430 | 1 |  | CC(=O)N1CCC[C@@H]1C#CCN1CCCC1.Cl
20 | 2.1 | 2.9 | 1.4 | 6400 | 8860 | 2220 | 3100 | 3450 | 1.6 |  | Cl.O=C(N1CCC[C@H]1C#CCN1CCCC1)C(F)(F)F
21 | 1.5 | 2.5 | 1.6 | 9190 | 15100 | 3920 | 6050 | 3020 | 0.8 |  | CS(=O)(=O)N1CCC[C@H]1C#CCN1CCCC1.Cl
22 | 1.9 | 13 | 6.9 | 130 | 900 | 330 | 70 | 980 | 3 |  | CC(C)(C)OC(=O)N1CCC[C@H]1C#CCN1CCCC1

Row | Compound | Ratio [1] | Ratio [2] | Ratio [3] | Ki [4] [nM] | Ki [5] [nM] | Ki [6] [nM] | Ki [7] [nM] | Ki [8] [nM] | Ratio [9] | Ki [10] [nM]
23 | O=C1CCCN1CC#CCN1CCCC1 [OXOTREMORINE] | 0.03 | 1 | 35 | 4 | 140 | 0.5 | 140 | 60 | 120 | 
